Calls of active or inactive are those of the source. No cut-off for these calls is given here. Where only a bound is given, the exact number is not on record here.

In one assay the test system is NCI-H1650. As to the kind of experiment: Cytotoxicity against human NCI-H1650 cells assessed as growth inhibition after 48 hrs by MTT assay. The class given is functional.
Settings: not given
The procedure, abridged: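 H1650 cells were exposed to drug for 48 h at five concentrations bracketing 1–40 μM in 10 μM steps, with MTT read-out. GI50 is given only where the data form a sigmoidal dose response.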
By GI50 is commonly meant the concentration giving 50% growth inhibition. Regarding `CN(CCCN1c2ccccc2Sc2ccc(Cl)cc21)S(=O)(=O)c1ccc(Cl)cc1`, the GI50 entry is “inactive”.

Turning to `O=S(=O)(NCCCCN1c2ccccc2CCc2ccc(Cl)cc21)c1ccc(Cl)cc1`, the GI50 entry was “inactive”.

For the molecule `CN(CCN1c2ccccc2CCc2ccc(Cl)cc21)S(=O)(=O)c1ccc(C(F)(F)F)cc1`, the GI50 entry is “inactive”.

Consider `O=S(=O)(NCCCN1c2ccccc2CCc2ccccc21)N1CCOCC1`, for which the GI50 entry is “inactive”.

As to `CCCN1c2ccccc2Sc2ccc(Cl)cc21`, the GI50 entry was “inactive”.

For `O=S(=O)(c1ccc(Cl)cc1)N1CCC(=C2c3ccccc3CCc3ccccc32)CC1`, the GI50 result was “inactive”.

Consider `CC(C)S(=O)(=O)NCCCN1c2ccccc2CCc2ccc(Cl)cc21`, for which the GI50 result was “inactive”.

`CN(CCN1c2ccccc2Sc2ccc(Cl)cc21)S(=O)(=O)c1ccc(Cl)cc1`: the GI50 result is “inactive”.

With `O=S(=O)(c1ccc(Cl)cc1)N1CCCCC1CCN1c2ccccc2CCc2ccccc21` (configuration not stated), the GI50 result was “inactive”.

Turning to `O=S(=O)(NCCCN(c1ccccc1)c1cccc(Cl)c1)c1ccc(C(F)(F)F)cc1`, the GI50 result was “inactive”.

In the case of `O=S(=O)(c1ccc(OC(F)(F)F)cc1)N1CCCCC1CCN1c2ccccc2Sc2ccc(Cl)cc21` (configuration not stated), the GI50 entry is “inactive”.

Consider `O=S(=O)(NCCCN1CCCCc2ccccc21)c1ccc(OC(F)(F)F)cc1`, for which the GI50 result was “inactive”.

Take `O=S(=O)(c1ccc(OC(F)(F)F)cc1)N1CCC(=C2c3ccccc3CCc3ccccc32)CC1`: the GI50 entry was “inactive”.

On to `COC(=O)NCCN1c2ccccc2Sc2ccc(Cl)cc21`, for which the GI50 result was “inactive”.

Regarding `CN(C)S(=O)(=O)NCCCN1c2ccccc2CCc2ccccc21`, the GI50 entry is “inactive”.

With `O=C(NCCCN1c2ccccc2CCc2ccc(Cl)cc21)NS(=O)(=O)c1ccc(OC(F)(F)F)cc1`, the GI50 entry is “inactive”.

For `O=S(=O)(NCCCN1CCCCc2ccccc21)c1ccc(Cl)cc1`, the GI50 result was “inactive”.

For the molecule `O=S(=O)(NCCCN1c2ccccc2CCc2ccccc21)c1cccnc1`, the GI50 entry is “inactive”.

Take `O=S(=O)(NCCCN1c2ccccc2CCc2ccc(Cl)cc21)c1ccc(Cl)cc1Cl`: the GI50 result is “inactive”.

In the case of `Cc1ccccc1S(=O)(=O)NCCCN1c2ccccc2Sc2ccc(Cl)cc21`, the GI50 entry is “inactive”.

Turning to `O=S(=O)(NCCCCN1c2ccccc2CCc2ccc(Cl)cc21)c1ccc(C(F)(F)F)cc1`, the GI50 entry is “inactive”.

Take `CN(CCCN1c2ccccc2CCc2ccc(Cl)cc21)S(=O)(=O)c1ccc(OC(F)(F)F)cc1`: the GI50 result is “inactive”.

Consider `O=S(=O)(NCCCN1c2ccccc2CCc2ccccc21)c1ccc2c(c1)OCO2`, for which the GI50 result is “inactive”.

For the molecule `O=S(=O)(c1ccc(OC(F)(F)F)cc1)N1CCCCC1CCN1c2ccccc2CCc2ccccc21` (configuration not stated), the GI50 entry is “inactive”.

In the case of `CC(=O)NCCCN1c2ccccc2CCc2ccc(Cl)cc21`, the GI50 result is “inactive”.

Still in this assay, the particulars now being: NCI-H1650, 48 h.
As to `O=S(=O)(NCCCN1c2ccccc2CCc2ccccc21)c1ccc(Cl)cc1`, the GI50 stood at 20.6 µM.

As to `O=S(=O)(NC1CCC2(OC1)c1ccccc1CCc1ccccc12)c1ccc(Cl)cc1` (configuration not stated), the GI50 was 25 µM.

Regarding `O=S(=O)(NCCC=C1c2ccccc2CCc2ccccc21)c1ccc(F)cc1`, the GI50 was found to be 20 µM.

Take `O=S(=O)(NCCCN1c2ccccc2Sc2ccc(Cl)cc21)c1ccc(Oc2ccccc2)cc1`: the 50% growth inhibitory concentration (GI50) was greater than 40 µM.

In the case of `O=S(=O)(NCCN1c2ccccc2CCc2ccc(Cl)cc21)c1ccc(C(F)(F)F)cc1`, the GI50 came out at 16.4 µM.

In the case of `O=S(=O)(NCCCN1c2ccccc2OCc2cccnc21)c1ccc(Cl)cc1`, the concentration for 50% growth inhibition (GI50) was greater than 40 µM.

Turning to `O=S(=O)(NC1CCC(=C2c3ccccc3CCc3ccccc32)CC1)c1ccc(OC(F)(F)F)cc1` (configuration not stated), the concentration for 50% growth inhibition (GI50) was determined as 20 µM.

On to `O=S(=O)(NC1CCOC2(C1)c1ccccc1CCc1ccccc12)c1ccc(Cl)cc1` (configuration not stated), for which the GI50 was greater than 40 µM.

`O=S(=O)(NC1CCCC(=C2c3ccccc3CCc3ccccc32)C1)c1ccc(Cl)cc1` (configuration not stated): the 50% growth inhibitory concentration (GI50) came out at 17 µM.

On to `O=S(=O)(NCCCN1c2ccccc2CCc2ccccc21)c1ccc(OC(F)(F)F)cc1`, for which the 50% growth inhibitory concentration (GI50) amounted to 22 µM.

For `O=S(=O)(NCCCN1c2ccccc2CCc2ncccc21)c1ccc(Cl)cc1`, the concentration for 50% growth inhibition (GI50) is 30 µM.

For `N#Cc1ccc(S(=O)(=O)NCCC=C2c3ccccc3CCc3ccccc32)cc1`, the GI50 came to 25 µM.

Regarding `N#Cc1ccc(S(=O)(=O)NCCCN2c3ccccc3CCc3ccc(Cl)cc32)cc1`, the concentration for 50% growth inhibition (GI50) is 20 µM.

As for `O=C(NCCCN1c2ccccc2CCc2ccc(Cl)cc21)Nc1ccc(OC(F)(F)F)cc1`, the 50% growth inhibitory concentration (GI50) is greater than 40 µM.

For the molecule `Cc1nn(C)c(Cl)c1S(=O)(=O)NCCCN1c2ccccc2CCc2ccccc21`, the GI50 was greater than 40 µM.

`O=S(=O)(NCCNC1c2ccccc2CCc2ccccc21)c1ccc(OC(F)(F)F)cc1`: the 50% growth inhibitory concentration (GI50) is 25 µM.

Take `O=S(=O)(NCCCN1c2ccccc2CCc2cncnc21)c1ccc(OC(F)(F)F)cc1`: the 50% growth inhibitory concentration (GI50) is greater than 40 µM.

As for `O=S(=O)(N[C@@H]1CCC[C@@H](N2c3ccccc3CCc3ccccc32)C1)c1ccc(OC(F)(F)F)cc1`, the GI50 came out at 18 µM.

For `N#Cc1ccc(S(=O)(=O)NCCCN2c3ccccc3Sc3ccc(Cl)cc32)cc1`, the 50% growth inhibitory concentration (GI50) was greater than 40 µM.

As for `O=S(=O)(NCCCN1c2ccccc2CCc2ccc(Cl)cc21)c1ccccc1OC(F)(F)F`, the 50% growth inhibitory concentration (GI50) was 25 µM.

On to `O=S(=O)(NCCC=C1c2ccccc2CCc2ccccc21)c1ccc(Cl)cc1`, for which the GI50 came to 18 µM.

For `CN(C)CCC=C1c2ccccc2COc2ccccc21` [DOXEPIN], the GI50 is greater than 40 µM.

As to `O=S(=O)(N[C@H]1CC[C@H](N2c3ccccc3CCc3ccccc32)CC1)c1ccc(Cl)cc1`, the GI50 was determined as 15 µM.

Consider `CCN(CC)C(C)CN1c2ccccc2Sc2ccccc21` (configuration not stated) [ETHOPROPAZINE], for which the GI50 was greater than 40 µM.

Regarding `O=S(=O)(NCCCN1c2ccccc2CCc2ccc(Cl)cc21)c1ccccc1`, the GI50 turned out to be 25 µM.

Regarding `CN(C)CCCN1c2ccccc2Sc2ccc(Cl)cc21` [CHLORPROMAZINE], the GI50 came to 30.3 µM.

For `O=S(=O)(NCCCN1c2ccccc2CCc2ccc(Cl)cc21)c1ccc(F)cc1`, the GI50 is greater than 40 µM.

`O=S(=O)(NCCCN1c2ccccc2CCc2ccc(Cl)cc21)c1cccc(OC(F)(F)F)c1`: the GI50 amounted to 20 µM.

Regarding `O=S(=O)(NCCC=C1c2ccccc2CCc2ccccc21)c1ccc(OC(F)(F)F)cc1`, the GI50 was 20 µM.

Turning to `O=S(=O)(NCCN1c2ccccc2Sc2ccc(Cl)cc21)c1ccc(C(F)(F)F)cc1`, the GI50 turned out to be 25 µM.

With `O=S(=O)(NCCCN1c2ccccc2Sc2ccc(Cl)cc21)c1ccc(OC(F)(F)F)cc1`, the GI50 was greater than 40 µM.

In the case of `O=S(=O)(NCCCN1c2ccccc2CCc2cccnc21)c1ccc(Cl)cc1`, the GI50 amounted to 27 µM.

Consider `O=S(=O)(NCCCN1c2ccccc2CCc2ccc(Cl)cc21)c1cc(Cl)sc1Cl`, for which the GI50 turned out to be 25 µM.

For the molecule `O=S(=O)(NCCCN1c2ccccc2CCc2ncccc21)c1ccc(OC(F)(F)F)cc1`, the concentration for 50% growth inhibition (GI50) was found to be 27 µM.

With `O=S(=O)(NC1CCC(=C2c3ccccc3CCc3ccccc32)CC1)c1ccc(Cl)cc1` (configuration not stated), the GI50 came out at 20 µM.

For `CC(CNS(=O)(=O)c1ccc(Cl)cc1)CN1c2ccccc2CCc2ccccc21` (configuration not stated), the GI50 worked out at 23 µM.

Regarding `O=S(=O)(NCCCN1c2ccccc2CCc2cccnc21)c1ccc(OC(F)(F)F)cc1`, the concentration for 50% growth inhibition (GI50) turned out to be 22 µM.

For the molecule `O=S(=O)(N[C@H]1CC[C@@H](N2c3ccccc3CCc3ccccc32)CC1)c1ccc(OC(F)(F)F)cc1`, the GI50 is greater than 40 µM.

Regarding `O=S(=O)(NCCCN1c2ccccc2CCc2ccc(Cl)cc21)c1ccc(Cl)cc1`, the GI50 was 20 µM.

As for `COc1ccc(S(=O)(=O)NCCCN2c3ccccc3Sc3ccc(Cl)cc32)cc1`, the 50% growth inhibitory concentration (GI50) was greater than 40 µM.

With `O=S(=O)(NC1CCCC(=C2c3ccccc3CCc3ccccc32)C1)c1ccc(OC(F)(F)F)cc1` (configuration not stated), the 50% growth inhibitory concentration (GI50) is 15 µM.

With `O=S(=O)(NCCCN1c2ccccc2CCc2ccc(Cl)cc21)c1cnc(Cl)c(Br)c1`, the GI50 is greater than 40 µM.

Regarding `O=C1COc2ccc(S(=O)(=O)NCCCN3c4ccccc4CCc4ccccc43)cc2N1`, the 50% growth inhibitory concentration (GI50) amounted to 22 µM.

`O=S(=O)(NCCNC1c2ccccc2CCc2ccccc21)c1ccc(Cl)cc1`: the GI50 turned out to be 26 µM.

As for `O=S(=O)(NCCCN1c2ccccc2CCc2ccccc21)c1ccc(Oc2ccccc2)nc1`, the GI50 is greater than 40 µM.

As to `NCCCN1c2ccccc2Sc2ccc(Cl)cc21`, the 50% growth inhibitory concentration (GI50) is 10 µM.

As to `O=S(=O)(N[C@H]1CC[C@H](N2c3ccccc3CCc3ccccc32)CC1)c1ccc(OC(F)(F)F)cc1`, the concentration for 50% growth inhibition (GI50) came out at 10 µM.

Regarding `CC(=O)NCCCN1c2ccccc2Sc2ccc(Cl)cc21`, the GI50 is greater than 40 µM.

Consider `COC(=O)NCCCCN1c2ccccc2Sc2ccc(Cl)cc21`, for which the concentration for 50% growth inhibition (GI50) was greater than 40 µM.

For `O=S(=O)(NC1CCC2(OC1)c1ccccc1CCc1ccccc12)c1ccc(C(F)(F)F)cc1` (configuration not stated), the concentration for 50% growth inhibition (GI50) turned out to be 15 µM.

Turning to `Cc1ccc(S(=O)(=O)NCCCCN2c3ccccc3Sc3ccc(Cl)cc32)cc1`, the concentration for 50% growth inhibition (GI50) is greater than 40 µM.

For `O=S(=O)(NCCCN1c2ccccc2CCc2ccc(Cl)cc21)c1ccc(Cl)c(Cl)c1`, the GI50 was 21.3 µM.

On to `CC(=O)Nc1ncc(S(=O)(=O)NCCCN2c3ccccc3CCc3ccccc32)s1`, for which the concentration for 50% growth inhibition (GI50) is greater than 40 µM.

Regarding `O=S(=O)(NCCN1c2ccccc2CCc2ccc(Cl)cc21)c1ccc(Cl)cc1`, the GI50 was 19.1 µM.

Regarding `O=S(=O)(NCC/C=C1/c2ccccc2Sc2ccc(Cl)cc21)c1ccc(OC(F)(F)F)cc1`, the GI50 came to 40 µM.

As to `O=S(=O)(NC[C@@H](O)CN1c2ccccc2CCc2ccccc21)c1ccc(OC(F)(F)F)cc1`, the GI50 is 18 µM.

Turning to `O=S(=O)(NCCCN1c2ccccc2CCc2ccc(Cl)cc21)c1cccc2ccccc12`, the GI50 was greater than 40 µM.

As to `O=S(=O)(NCCCN1c2ccccc2CCc2ccccc21)c1ccc(C(F)(F)F)cc1`, the 50% growth inhibitory concentration (GI50) was 14.3 µM.

Regarding `O=S(=O)(NC1CCC2(OC1)c1ccccc1CCc1ccccc12)c1ccc(F)cc1` (configuration not stated), the GI50 is 20 µM.

Consider `CC(=O)Nc1ccc(S(=O)(=O)NCCCN2c3ccccc3CCc3ccc(Cl)cc32)cc1`, for which the concentration for 50% growth inhibition (GI50) is 15 µM.

With `O=S(=O)(NCCN1c2ccccc2Sc2ccc(Cl)cc21)c1ccc(OC(F)(F)F)cc1`, the GI50 is 25 µM.

Take `O=S(=O)(NCCCN1c2ccccc2CCc2ccc(Cl)cc21)c1cc(Cl)c(Cl)s1`: the GI50 stood at 18 µM.

Source of the values: ChEMBL document CHEMBL3611968, “Reengineered tricyclic anti-cancer agents” (Bioorg Med Chem, 2015).
